Assay outcomes as filed in PubChem.
Compounds with a hit are over-represented: about 2% of the library has one in this group of screens.
M18AAP inhibitor: blocks P. falciparum M18 aspartyl aminopeptidase | recombinant PfM18AAP, H-Glu-NHMec fluorogenic cleavage | inhibition, % at 7.35 µM | 290,000 tested, 1.2% active | AID 1822;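 active = inhibition above the campaign mean inhibition over all tested compounds plus 3 SD, cut at about 28% in these data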;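 also: 0% = plate median of test compound wells and 100% = 2 mM ZnCl2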
TbHK1 inh: T. brucei hexokinase 1 inhibition; recombinant TbHK1, G6PDH-coupled NADH A340; inhibition, % at 10 µM; 220,000 tested, 0.11% active;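 active = inhibition of 50% or more in the single-dose primary screen; inactive = inhibition below 50%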
TNF death inh: TNF-alpha cell death inhibition in Jurkat FADD-/- cells; activation (protection from cell death), % at 10 µM; 220,000 tested, 0.068% active; Jurkat FADD-/- TNF necroptosis rescue, ATP luminescence, 24 h; 0 = TNF only, 100 = no-TNF cells;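 active = activation, meaning protection from cell death, of at least 50% relative to plate controls; inactive = activation below 50%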;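 also: necroptosis triggered by 40 ng/mL TNF-alpha added together with compound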
Lipid droplet: hepatic lipid droplet formation modulation. 240,000 tested, 0.4% active. AML12 mouse hepatocytes, oleate lipid droplets, BODIPY imaging. inhibition, % at 6.5 µM;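 active = lipid droplet intensity inhibited by at least 50%, with more than 500 cells counted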
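System: AML12 hepatocytes (mouse). Probe or stimulus: oleic acid at 100 µM to induce lipid droplet formation. Times: overnight treatment with compound plus oleate. Detection: Image-based BODIPY and DAPI two-channel analysis. Evaluation: percent inhibition of filter-corrected integrated lipid droplet intensity per well.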
L929 necroptosis: L929 zVAD cell death inhibition. L929 zVAD necroptosis rescue, ATP luminescence, 24 h; with zVAD 60 µM. viability rescue, % at 10 µM. 220,000 tested, 0.38% active;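 active = activation, scaled between plate controls, above about 75%, limit read from the data; inactive = activation under that limit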;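 also: 0% = zVAD with DMSO and 100% = DMSO alone without zVAD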
RBBP9 inhibitor: human RBBP9 hydrolase inhibition | inhibition, % at 7.94 µM | 220,000 tested, 0.2% active | O75884 | recombinant RBBP9, FP-Rh probe fluorescence polarization | AID 1515;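 active = inhibition above the campaign mean of all tested compounds plus 3 SD, cut at about 14% in these data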;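 also: plate controls were DMSO wells with RBBP9 for no effect and wells lacking RBBP9 protein for full effect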
Target sequence (O75884 whole entry, looked up): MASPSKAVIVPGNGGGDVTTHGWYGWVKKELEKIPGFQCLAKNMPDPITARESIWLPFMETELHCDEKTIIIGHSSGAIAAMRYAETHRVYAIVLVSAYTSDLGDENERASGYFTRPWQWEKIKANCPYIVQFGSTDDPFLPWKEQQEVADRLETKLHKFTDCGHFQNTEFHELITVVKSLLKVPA
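Assay system: recombinant human RBBP9; Reagent: Serine-hydrolase probe FP-Rh, 375 nM pre-mixing; Doses: 7.94 µM single dose, 0.794% DMSO; Incubation: 30 min then 45 min, 25 °C; Detection: fluorescence polarization (mP), excitation 525 nm, emission 598 nm; Evaluation: percent inhibition from mP, scaled between DMSO and no-protein wells.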
zVAD necrop conf: confirmed blocker of zVAD induced death in L929 cells; shares compounds with L929 necroptosis; L929 zVAD-induced necroptosis rescue, ATP luminescence, 24 h; activation (protection from necroptosis), % at 10 µM; 760 tested, 16% active; AID 463117;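 active = mean protection from necroptosis of at least 50% over duplicate tests; inactive = mean protection below 50%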;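 also: 0% = cells with zVAD alone and 100% = vehicle cells without zVAD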
The depositor's hits bear a star; x = not tested or not shown.

SMILES	M18AAP inhibitor	TbHK1 inh	TNF death inh	Lipid droplet	L929 necroptosis	RBBP9 inhibitor	zVAD necrop conf
CCOC(=O)c1ccc2[nH]c3c(c2c1)CCCC3C(=O)OCC (stereo unspecified)	-2.2	2.4	2.8	x	75.3*	-4.9	29.3
Cn1c(=O)c2c(nc(Br)n2CCCc2ccccc2)n(C)c1=O	-18.1	44.3	0.2	x	1.3	-4.9	x
Cc1ccc2nc(NC(=O)C3CCN(S(=O)(=O)c4cccnc4)CC3)sc2c1	6.5	-17.6	-1.9	x	79.9*	-12.9	4.7
O=C(Nc1nccs1)c1cccc(N2C(=O)C3C4C=CC(C4)C3C2=O)c1 (stereo unspecified)	-9.8	28.6	11.0	8.9	78.2*	-6.2	17.3
Cc1ccc(-c2nc(Nc3cccc(O)c3)c3ccccc3n2)cc1	-3.6	x	x	7.2	x	x	x
CCN1C(=O)/C(=C2/Sc3ccccc3N2CC)S/C1=N\c1ncn[nH]1	3.6	-7.6	-3.2	6.1	81.9*	0.2	4.5
O=c1cc(-c2cc3ccccc3o2)c2cc(O)ccc2o1	12.4	x	x	5.1	x	x	x
Cn1c(CSc2nc3ccccc3s2)nc2ccccc21	6.2	6.3	5.7	0.5	-0.4	-1.9	x
CCC(=O)Nc1ccc2c(c1)ncn2-c1ccc(OC)cc1	-10.5	2.3	2.9	-5.7	80.5*	5.1	46.8
COc1ccc(N2C(=S)N(C(=O)c3ccccc3)C(=Nc3ccccc3)C2=Nc2ccccc2)cc1	4.2	-24.3	-1.8	x	x	-6.7	x
Cc1c(-n2cc(C(=O)c3cc(Br)ccc3O)cc(C#N)c2=O)c(=O)n(-c2ccccc2)n1C	-0.8	-20.1	-1.1	-11.7	-0.4	-7.3	x
Cc1cccc(C)c1N=Nc1c(C)cc(O)cc1C	4.3	x	x	-1.8	x	x	x
O=C(Nc1ccc(F)cc1)OCCOc1ccc(Br)cc1	-6.5	-12.4	1.1	2.6	0.2	-8.0	x
Cc1cc(C)c2c(N)c(C(=O)c3ccccc3)sc2n1	-3.5	0.6	1.0	-9.3	0.9	-2.3	x
CC(C)CCN1C(=O)c2ccc(C(=O)Nc3ccccn3)cc2C1=O	-5.8	x	x	-6.6	x	x	x
O=C(Nc1ccc(Cl)c(C(F)(F)F)c1)NC1CC2CCCC(C1)N2Cc1ccccc1 (stereo unspecified)	-4.2	33.1	-0.1	-52.7	76.3*	-4.7	33.4
CC(C)CNC(=O)c1cccc(NC(=O)C(C)Oc2ccccc2)c1 (stereo unspecified)	-14.6	-5.8	1.3	-9.1	0.2	2.0	x
Oc1c(Cl)cc(Cl)c2cccnc12	10.1	12.7	-9.0	8.3	-0.3	-2.8	x
CC(=O)c1sc(Nc2ccccn2)nc1C	4.1	-75.1	-3.5	x	95.5*	11.7	0.7
O=C(NCCN1CCCC1)c1ccc2c(=O)n(CCc3ccccc3)c(=O)[nH]c2c1	0.2	-6.5	-1.7	x	91.0*	-8.5	6.3
O=C(Nc1nccs1)c1ccc(NC(=O)c2ccco2)cc1	0.7	-25.1	20.9	-2.1	84.4*	0.8	47.7
COc1cc([N+](=O)[O-])ccc1NC(=O)COC(=O)c1ccc(NC(N)=O)cc1	-11.2	-10.9	2.6	-1.4	78.4*	-4.6	38.7
O=C1OC/C(=C(/O)c2ccc(Cl)cc2)C1=O	-4.4	x	x	-3.4	x	x	x
O=C1C=CC(O)(c2cc(=O)c3c(O)cc(O)cc3o2)C=C1	16.5	-15.5	-15.4	-72.1	124.9*	-7.8	166.2*
O=C(NC(=S)Nc1cccc(NC(=O)c2ccc(Cl)cc2Cl)c1)c1cccs1	-5.9	-2.5	-0.7	1.3	77.3*	-3.9	34.5
SMILES	M18AAP inhibitor	TbHK1 inh	TNF death inh	Lipid droplet	L929 necroptosis	RBBP9 inhibitor	zVAD necrop conf
Cc1ccc(NC(=O)CCSCCc2ccccn2)cc1	-1.7	-2.6	-0.2	9.3	-0.8	-8.8	x
O=C(NC1CCCCCCC1)c1cc(COc2ccc3ncccc3c2)on1	0.9	2.0	-6.3	-11.5	76.4*	-4.9	-0.4
Cc1noc(C)c1/C=N/Nc1ccccn1	-2.7	-8.3	44.7	-11.6	82.0*	2.1	73.2*
CCn1cc([N+](=O)[O-])c(C(=O)N2N=C(c3ccc(Cl)c(Cl)c3)CC2c2ccccc2O)n1 (stereo unspecified)	5.2	-2.1	-9.7	23.3	2.9	-15.6	x
COc1ccc(-n2cnc3cc(NCc4ccccn4)ccc32)cc1	10.1	-3.8	0.3	x	77.6*	-5.3	66.0*
Cc1cccc(NC(=O)Nc2cc(C)cc(C)n2)c1	3.1	1.3	-0.3	7.2	75.5*	-5.1	2.6
Cc1ccc(NC(=O)Nc2ccc(Cl)cn2)cc1	-4.7	0.8	3.4	2.9	83.5*	-2.6	0.8
COc1ccc2nc(NC(=O)C3CCN(S(=O)(=O)c4cnc[nH]4)CC3)sc2c1	3.8	0.1	4.1	6.1	72.5	-3.4	x
CCc1ccc(NC(=O)Nc2ccc3c(c2)N(C)C(=O)CS3)cc1	-9.9	10.6	-2.1	x	99.1*	-7.0	47.1
C/C(=N\Nc1c([N+](=O)[O-])c(C)nn1C)c1ccc(F)cc1F	-1.7	-1.5	-0.8	24.8	3.7	0.9	x
CCn1c(C(=O)O)c(S(=O)(=O)c2ccc(Cl)cc2)c2ccccc21	1.4	x	x	7.7	x	x	x
CC(C)(C)C(=O)CN1C(=O)NC(C)(Cc2ccc3c(c2)OCO3)C1=O (stereo unspecified)	0.0	x	x	-7.1	x	x	x
CCOC(=O)N1CCN(Cc2ccc3c(c2)OCO3)CC1	-1.1	x	x	-13.1	x	x	x
CCn1c(SCc2ccc(C(=O)Nc3nccs3)cc2)nnc1-c1ccc(N)cc1	-4.0	-7.5	17.4	-1.1	88.4*	1.2	71.1*
CC1(Cc2ccc3c(c2)OCO3)NC(=O)NC1=O (stereo unspecified)	1.3	-1.3	17.2	x	102.4*	-5.1	58.7*
O=C(/C(=C/c1ccc(Cl)cc1)c1nc2ccccc2[nH]1)c1ccccc1	-2.9	1.7	-19.4	x	107.4*	-9.7	38.6
O=C(COc1ccccc1Cl)NCCCNC(=O)c1cnccn1	0.4	x	x	23.3	x	x	x
Nc1ccccc1C(=O)Nc1nccs1	-0.7	-13.4	8.6	3.1	91.0*	0.4	11.1
Nc1ccc(C(=O)Nc2nccs2)cc1	-2.2	-18.6	20.6	12.4	80.6*	-3.6	39.9
O=c1c2ccccc2ncn1CCCCOc1ccc(Br)cc1	0.5	5.0	0.5	-0.5	2.0	1.8	x
O=C(Nc1ccc(N2CCOCC2)cc1)c1ccc2nc(-c3ccco3)c(-c3ccco3)nc2c1	6.2	-17.0	-0.1	13.3	0.7	-1.9	x
CCCc1ccc(-c2cc(C(=O)NN3CCOCC3)c3ccccc3n2)cc1	-7.3	-18.7	-7.6	x	0.0	-3.3	x
CC(C)c1ccc(C(=O)NC(=S)Nc2ccc3[nH]c(=O)[nH]c3c2)cc1	0.1	-46.7	-6.3	-0.5	80.7*	-0.8	27.9
COc1ccc2[nH]c3c(c2c1)CCN1C(=O)N([C@@H](C)C(=O)NCCc2ccc(OC)c(OC)c2)C(=O)[C@]31C	-1.5	x	x	x	x	x	x
O=C(O)c1cc(N/N=C/c2c[nH]c3ccccc23)ccc1Cl	7.0	x	x	-6.1	x	x	x
